Results: ChEMBL document CHEMBL3297714, “Gigantol, a bibenzyl from Dendrobium draconis, inhibits the migratory behavior of non-small cell lung cancer cells” (J Nat Prod, 2014)
pIC50: −log10 of the molar value. Active and inactive are the calls of the source. No cut-off for these calls is given here.

Tests used:
[1] = tested on: NCI-H460; assay: Inhibition of human NCI-H460 cells migration at 20 uM after 24 hrs by Boyden chamber assay relative to control; type: functional
Method in brief: (§1)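 For the Boyden chamber, H460 cells at 5 × 10^4/well were placed on the upper side of an 8 μm Transwell filter in RPMI with 0.1% FBS plus compound (0−20 μM) for 24 h, with 10% FBS below. Non-migrated cells were swabbed off, and underside cells were stained with 10 μg/mL Hoechst 33342 for 30 min and counted per field. n = 4.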

[2] = tested on: NCI-H460; assay: Induction of apoptosis in human NCI-H460 cells at 50 to 100 uM for 24 hrs by Hoechst-[…]/PI staining based fluorescence microscopic analysis; type: functional, cell-based
Method in brief: (§2)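 They were stained with 10 μg/mL Hoechst 33342 plus 5 μg/mL propidium iodide for 30 min. Apoptotic (Hoechst-condensed) and necrotic (PI-positive) cells were scored by fluorescence microscopy as % versus untreated control.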

[3] = tested on: NCI-H460; assay: Inhibition of human NCI-H460 cells migration after 24 to 72 hrs by wound healing assay; type: functional, cell-based
Method in brief: (§3)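 H460 cells were seeded at 2.5 × 10^5/well and grown to a monolayer, then scratched with a 1 mm tip and washed with PBS. They were kept in serum-free RPMI with 0−20 μM for 24 h, or ± 20 μM for 24, 48 and 72 h. The wound was photographed, and migration was calculated as the change in wound space divided by that of control. Mean ± SD, n = 4.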

[4] = tested on: NCI-H460; assay: Cytotoxicity against human NCI-H460 cells assessed as cell viability at 50 uM for 24 hrs by MTT assay; type: functional; details: NCI-H460, 24 h, read-out: Activity
Method in brief: (§4)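 MTT was given for 4 h at 37 °C, formazan was solubilized in DMSO and absorbance taken at 570. Viability is % of untreated control. IC50 came from four independent experiments. n = 4.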

[5] = tested on: NCI-H460; assay: Inhibition of human NCI-H460 cells migration at 5 uM after 24 hrs by wound healing assay; type: functional; details: NCI-H460, 24 h; method in brief: as §3
[6] = biological target: Focal adhesion kinase 1 (Homo sapiens) (UniProt Q05397); assay: Inhibition of Fak phosphorylation at Tyr397 in human NCI-H460 cells at 0 to 20 uM for 24 hrs by Western blot analysis; type: cell-based
Method in brief: (§5)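 H460 cells were seeded at 5 × 10^5/well, left overnight, then exposed to 0−20 μM for 24 h. Lysis used Tris-HCl pH 7.5 buffer with Triton X-100, vanadate, NaF, PMSF and protease inhibitors, 40 min on ice. 60 μg protein per lane was run on 10% SDS-PAGE and blotted to nitrocellulose. Primary antibody overnight at 4 °C, then HRP secondary. Chemiluminescence, densitometry, β-actin loading control.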

[7] = tested on: NCI-H460; assay: Cytotoxicity against human NCI-H460 cells assessed as cell viability at 100 uM for 24 hrs by MTT assay; type: functional; details: NCI-H460, 24 h, read-out: Activity; method in brief: as §4
[8] = biological target: RAC-alpha serine/threonine-protein kinase (Homo sapiens) (UniProt P31749); assay: Inhibition of Akt phosphorylation at Ser473 in human NCI-H460 cells at 0 to 20 uM for 24 hrs by Western blot analysis; type: cell-based; method in brief: as §5
[9] = tested on: NCI-H460; assay: Inhibition of human NCI-H460 cells migration at 5 uM after 24 hrs by Boyden chamber assay relative to control; type: functional; method in brief: as §1
[10] = tested on: HaCaT; assay: Cytotoxicity against human HaCaT cells assessed as cell migration at 0 to 20 uM after 24 hrs by wound healing assay; type: cell-based
Method in brief: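 HaCat keratinocytes grown in DMEM with 10% FBS, 2 mM L-glutamine and penicillin/streptomycin. A confluent monolayer was scratched with a 1 mm tip, washed with PBS, and kept in serum-free medium with compound (0−20 μM) for 24 h. The wound was photographed, and the change in wound space was expressed relative to untreated cells.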

[11] = tested on: NCI-H460; assay: Inhibition of human NCI-H460 cells migration at 20 uM after 24 hrs by wound healing assay; type: functional; details: NCI-H460, 24 h; method in brief: as §3
[12] = tested on: NCI-H460; assay: Cytotoxicity against human NCI-H460 cells assessed as cell viability for 24 hrs by MTT assay; type: functional, cell-based; details: NCI-H460, 24 h; method in brief: as §4
[13] = tested on: NCI-H460; assay: Decrease in Cav-1 expression in human NCI-H460 cells at 0 to 20 uM for 24 hrs by Western blot analysis; type: functional, cell-based; method in brief: as §5
[14] = tested on: NCI-H460; assay: Inhibition of human NCI-H460 cells migration at 20 uM by wound healing assay; type: functional, cell-based; details: TDE = time-dependent effect; method in brief: as §3
[15] = tested on: NCI-H460; assay: Induction of necrosis in human NCI-H460 cells at 50 to 100 uM for 24 hrs by Hoechst-[…]/PI staining based fluorescence microscopic analysis; type: functional, cell-based; method in brief: as §2
[16] = tested on: NCI-H460; assay: Cytotoxicity against human NCI-H460 cells assessed as cell viability at 0 to 20 uM for 12 to 72 hrs by MTT assay; type: functional, cell-based
Method in brief: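 MTT was added for 4 h at 37 °C, formazan was dissolved in DMSO and read at 570. Viability is given as % of untreated cells. Mean ± SD, n = 4.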

[17] = tested on: NCI-H460; assay: Cytotoxicity against human NCI-H460 cells assessed as cell viability at 500 uM for 24 hrs by MTT assay; type: functional; details: NCI-H460, 24 h, read-out: Activity; method in brief: as §4
[18] = tested on: NCI-H460; assay: Effect on unphosphorylated Akt level in human NCI-H460 cells at 0 to 20 uM for 24 hrs by Western blot analysis; type: functional, cell-based; method in brief: as §5
[19] = tested on: NCI-H460; assay: Inhibition of human NCI-H460 cells migration transfected with Cav-1 shRNA at 20 uM after 24 hrs by wound healing assay; type: functional, cell-based
Method in brief: (§6)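 H460 cells were stably transfected (Lipofectamine 2000) with Cav-1 expression, Cav-1 shRNA or control plasmid, selected with antibiotic for 30 days and pooled, then passaged twice without G418. Confluent monolayers were scratched with a 1 mm tip and treated with 20 μM for 24 h. Wound-space change was expressed relative to untreated cells. n = 4.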

[20] = tested on: NCI-H460; assay: Inhibition of human NCI-H460 cells migration overexpressing Cav-1 at 20 uM after 24 hrs by wound healing assay; type: functional, cell-based; method in brief: as §6
[21] = tested on: NCI-H460; assay: Inhibition of human NCI-H460 cells migration at 10 uM after 24 hrs by Boyden chamber assay relative to control; type: functional; method in brief: as §1
[22] = tested on: NCI-H292; assay: Inhibition of human NCI-H292 cells migration at 0 to 20 uM after 24 hrs by wound healing assay; type: functional, cell-based
Method in brief: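 NCI-H292 cells in RPMI-1640 with 10% FBS were grown to a confluent monolayer and scratched with a 1 mm tip. They were incubated in serum-free RPMI with 0−20 μM for 24 h. The change in wound space was measured from photographs relative to untreated cells.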

[23] = tested on: NCI-H460; assay: Decrease in Cdc42 expression in human NCI-H460 cells at 0 to 20 uM for 24 hrs by Western blot analysis; type: functional, cell-based; method in brief: as §5
[24] = tested on: NCI-H460; assay: Cytotoxicity against human NCI-H460 cells assessed as cell viability at < 20 uM for 24 hrs by MTT assay; type: functional, cell-based; method in brief: as §4
[25] = tested on: NCI-H460; assay: Inhibition of human NCI-H460 cells invasion at 0 to 20 uM by transwell assay; type: functional, cell-based; details: TDE = time-dependent effect
Method in brief: (§7)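 Matrigel-coated Transwell inserts (8 μm pore) were seeded with H460 cells at 1.5 × 10^5/well in RPMI with 0.1% FBS plus compound (0−20 μM), with 10% FBS RPMI in the lower chamber, for 24 or 48 h. Cells that invaded the underside were stained with 10 μg/mL Hoechst 33342 for 30 min and counted per field by fluorescence microscopy. n = 4.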

[26] = tested on: NCI-H460; assay: Inhibition of human NCI-H460 cells migration at 10 uM after 24 hrs by wound healing assay; type: functional; details: NCI-H460, 24 h; method in brief: as §3
[27] = tested on: NCI-H460; assay: Effect on Fak expression in human NCI-H460 cells at 0 to 20 uM for 24 hrs by Western blot analysis; type: functional, cell-based; method in brief: as §5
[28] = tested on: NCI-H460; assay: Inhibition of human NCI-H460 cells invasion after 24 hrs by transwell assay; type: functional, cell-based; method in brief: as §7
[29] = tested on: NCI-H460; assay: Decrease in filopodia protrussions in human NCI-H460 cells at 10 to 20 uM for 24 hrs by phalloidin staining based fluorescence microscopic analysis; type: functional, cell-based
Method in brief: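 H460 cells were seeded at 5 × 10^4/well and treated 24 h (0−20 μM). Cells were fixed in 4% paraformaldehyde, permeabilized with 0.1% Triton X-100 and blocked with 0.2% BSA, then stained with rhodamine-phalloidin (1:100, 15 min) or Hoechst 33342. Filopodia per cell were counted by fluorescence microscopy relative to untreated cells.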

Focal adhesion kinase 1 (Homo sapiens), sequence (Q05397 2-1052 limits assumed): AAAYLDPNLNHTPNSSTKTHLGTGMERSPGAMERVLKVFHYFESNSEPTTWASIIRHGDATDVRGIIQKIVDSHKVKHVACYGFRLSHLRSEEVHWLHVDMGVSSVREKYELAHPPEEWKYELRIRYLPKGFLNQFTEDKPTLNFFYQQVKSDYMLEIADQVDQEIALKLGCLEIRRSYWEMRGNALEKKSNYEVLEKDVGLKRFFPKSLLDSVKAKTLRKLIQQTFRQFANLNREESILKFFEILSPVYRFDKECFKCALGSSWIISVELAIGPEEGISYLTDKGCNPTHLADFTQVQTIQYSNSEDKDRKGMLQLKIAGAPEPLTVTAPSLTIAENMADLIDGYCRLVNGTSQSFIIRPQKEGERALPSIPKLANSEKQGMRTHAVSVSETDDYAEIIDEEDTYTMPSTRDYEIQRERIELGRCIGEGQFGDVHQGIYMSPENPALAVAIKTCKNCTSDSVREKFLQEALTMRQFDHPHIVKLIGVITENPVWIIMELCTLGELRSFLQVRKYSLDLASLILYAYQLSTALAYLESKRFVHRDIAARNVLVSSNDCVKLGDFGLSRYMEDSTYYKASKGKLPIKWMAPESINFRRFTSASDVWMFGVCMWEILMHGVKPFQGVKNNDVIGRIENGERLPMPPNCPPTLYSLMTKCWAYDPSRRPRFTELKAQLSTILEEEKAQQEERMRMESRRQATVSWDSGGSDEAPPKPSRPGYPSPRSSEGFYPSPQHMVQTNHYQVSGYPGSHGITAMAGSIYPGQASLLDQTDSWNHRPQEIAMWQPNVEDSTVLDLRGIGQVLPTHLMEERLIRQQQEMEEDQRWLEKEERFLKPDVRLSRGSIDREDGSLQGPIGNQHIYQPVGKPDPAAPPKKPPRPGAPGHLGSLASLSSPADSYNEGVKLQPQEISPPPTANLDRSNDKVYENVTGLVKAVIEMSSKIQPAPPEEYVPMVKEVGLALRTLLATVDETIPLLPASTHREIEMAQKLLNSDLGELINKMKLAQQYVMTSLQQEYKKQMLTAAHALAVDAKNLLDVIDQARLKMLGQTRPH
RAC-alpha serine/threonine-protein kinase (Homo sapiens), sequence (P31749 whole entry): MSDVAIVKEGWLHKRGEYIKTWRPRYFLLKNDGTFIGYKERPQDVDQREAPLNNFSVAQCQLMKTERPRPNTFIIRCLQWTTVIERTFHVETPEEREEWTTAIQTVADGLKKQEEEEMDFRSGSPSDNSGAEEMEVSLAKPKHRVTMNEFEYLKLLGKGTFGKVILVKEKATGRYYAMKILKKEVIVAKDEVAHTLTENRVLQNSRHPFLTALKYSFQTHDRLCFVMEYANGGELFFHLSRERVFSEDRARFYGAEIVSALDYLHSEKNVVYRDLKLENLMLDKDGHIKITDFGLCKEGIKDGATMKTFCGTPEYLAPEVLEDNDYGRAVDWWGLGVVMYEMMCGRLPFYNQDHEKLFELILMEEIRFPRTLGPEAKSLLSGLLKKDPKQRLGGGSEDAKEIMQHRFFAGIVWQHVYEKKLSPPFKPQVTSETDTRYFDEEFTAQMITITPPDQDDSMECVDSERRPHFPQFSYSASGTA

COc1cc(O)cc(CCc2ccc(O)c(OC)c2)c1 [GIGANTOL]
fold change (FC) [1]: 0.3 | Activity [2]: Active | inhibition [3]: Dose-dependent effect | viability at 50 µM [4]: 83% | inhibition at 5 µM [5]: 30% | Activity [6]: inactive | viability at 100 µM [7]: 80% | inhibition [8]: Active | fold change (FC) [9]: 0.7 | Activity [10]: Non-toxic | inhibition at 20 µM [11]: 70% | pIC50 [12]: 3.61 | inhibition [13]: Active | inhibition [14]: tde | Activity [15]: inactive | Activity [16]: inactive | viability at 500 µM [17]: 20% | Activity [18]: inactive | inhibition [19]: Active | inhibition [20]: Active | fold change (FC) [21]: 0.4 | inhibition [22]: Active | inhibition [23]: Active | Activity [24]: inactive | inhibition [25]: tde | inhibition at 10 µM [26]: 50% | Activity [27]: inactive | inhibition [28]: Dose-dependent effect | inhibition [29]: Active
